Converted amounts (≈) assume the structure as drawn.
What was measured:
[1] = system: Citrobacter freundii; test: Antimicrobial activity against aac(6')-Ib-cr-positive Citrobacter freundii JS33 harboring GyrA T83I mutant, wild-type ParC, GyrB, qnrA and qnrB genes by agar dilution method; assay type: functional
Method in brief: (§1)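 MICs were determined by the CLSI agar dilution method (M7-A7) and interpreted against CLSI M100-S17 breakpoints.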

[2] = system: Enterobacter cloacae; test: Antimicrobial activity against aac(6')-Ib-cr-negative Enterobacter cloacae GZ47T harboring qnrB gene by agar dilution method in presence of clavulanic acid; assay type: functional; method in brief: as §1
[3] = system: Enterobacter cloacae; test: Antimicrobial activity against aac(6')-Ib-cr-negative Enterobacter cloacae WH42T harboring qnrA gene by agar dilution method; assay type: functional
[4] = system: Enterobacter cloacae; test: Antimicrobial activity against aac(6')-Ib-cr-negative Enterobacter cloacae FJ67T harboring qnrS gene by agar dilution method in presence of clavulanic acid; assay type: functional
Method in brief: (§2)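 Transconjugants came from conjugation of qnr and/or aac(6')-Ib-cr-carrying donors with azide-resistant E. coli J53. […] MICs were determined by CLSI agar dilution (M7-A7) and interpreted by M100-S17.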

[5] = system: Citrobacter freundii; test: Antimicrobial activity against aac(6')-Ib-cr-negative Citrobacter freundii JN64T harboring qnrA gene by agar dilution method in presence of clavulanic acid; assay type: functional; method in brief: as §2
[6] = system: Escherichia coli; test: Antimicrobial activity against aac(6')-Ib-cr-positive Escherichia coli FJ3 harboring GyrA S83L, ParC S80R mutant, wild-type GyrB and qnrB genes by agar dilution method in presence of clavulanic acid; assay type: functional
Method in brief: (§3)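 MICs were determined by CLSI agar dilution (M7-A7) and interpreted by CLSI M100-S17 breakpoints. The curator's line names the β-lactamase inhibitor added.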

[7] = system: Klebsiella pneumoniae; test: Antimicrobial activity against aac(6')-Ib-cr-positive Klebsiella pneumoniae JN132T harboring qnrB gene by agar dilution method; assay type: functional
Method in brief: (§4)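 Transconjugants were made by conjugating a qnr/aac(6')-Ib-cr donor with azide-resistant E. coli J53. Selection used Trypticase soy agar with sodium azide 150 µg/ml and sulfamethoxazole 180 µg/ml. […] MICs were read by CLSI agar dilution (M7-A7) and interpreted per M100-S17.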

[8] = system: Escherichia coli; test: Antimicrobial activity against aac(6')-Ib-cr-positive Escherichia coli FJ3T harboring wild-type GyrA, ParC, GyrB and qnrB genes by agar dilution method in presence of clavulanic acid; assay type: functional; method in brief: as §2
[9] = system: Escherichia coli; test: Antimicrobial activity against aac(6')-Ib-cr-positive Escherichia coli FJ3T harboring wild-type GyrA, ParC, GyrB and qnrB genes by agar dilution method
[10] = system: Klebsiella pneumoniae; test: Antimicrobial activity against aac(6')-Ib-cr-positive Klebsiella pneumoniae SY26 harboring GyrA S83I, ParC S80I mutant, wild-type GyrB and qnrB genes by agar dilution method in presence of clavulanic acid; assay type: functional
Method in brief: (§5)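 MICs measured by CLSI agar dilution (M7-A7) and interpreted against CLSI M100-S17 breakpoints. Strains were clinical Enterobacteriaceae isolates or the azide-resistant E. coli J53 recipient.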

[11] = system: Enterobacter cloacae; test: Antimicrobial activity against aac(6')-Ib-cr-negative Enterobacter cloacae SH39T harboring qnrA gene by agar dilution method; assay type: functional
[12] = system: Citrobacter freundii; test: Antimicrobial activity against aac(6')-Ib-cr-positive Citrobacter freundii PU55T harboring wild-type GyrA, ParC, GyrB and qnrA genes by agar dilution method in presence of clavulanic acid; assay type: functional; method in brief: as §2
[13] = system: Citrobacter freundii; test: Antimicrobial activity against aac(6')-Ib-cr-positive Citrobacter freundii JN1T by agar dilution method; assay type: functional; method in brief: as §1
[14] = system: Citrobacter freundii; test: Antimicrobial activity against aac(6')-Ib-cr-positive Citrobacter freundii PU55T harboring wild-type GyrA, ParC, GyrB and qnrA genes by agar dilution method
[15] = system: Klebsiella pneumoniae; test: Antimicrobial activity against aac(6')-Ib-cr-negative Klebsiella pneumoniae SY22T harboring qnrS gene by agar dilution method in presence of clavulanic acid; assay type: functional; method in brief: as §2
[16] = system: Enterobacter cloacae; test: Antimicrobial activity against aac(6')-Ib-cr-negative Enterobacter cloacae FJ67 harboring […] and qnrS genes by agar dilution method in presence of clavulanic acid; assay type: functional; method in brief: as §1
[17] = system: Citrobacter freundii; test: Antimicrobial activity against aac(6')-Ib-cr-positive Citrobacter freundii PU55 harboring GyrA T83I, ParC S80I mutant, wild-type GyrB, qnrA genes by agar dilution method; assay type: functional; method in brief: as §1
[18] = system: Citrobacter freundii; test: Antimicrobial activity against aac(6')-Ib-cr-positive Citrobacter freundii JS33 harboring GyrA T83I mutant, wild-type ParC, GyrB, qnrA and qnrB genes by agar dilution method in presence of clavulanic acid; assay type: functional; method in brief: as §3
[19] = system: Klebsiella pneumoniae; test: Antimicrobial activity against aac(6')-Ib-cr-positive Klebsiella pneumoniae JN132 harboring GyrA S83I, ParC S80I mutant, wild-type GyrB and qnrB genes by agar dilution method in presence of clavulanic acid; assay type: functional; method in brief: as §5
[20] = system: Enterobacter cloacae; test: Antimicrobial activity against aac(6')-Ib-cr-negative Enterobacter cloacae FJ61T harboring qnrS gene by agar dilution method; assay type: functional
[21] = system: Enterobacter cloacae; test: Antimicrobial activity against aac(6')-Ib-cr-negative Enterobacter cloacae SH39 harboring GyrA S83I, ParC S80I mutant, wild-type GyrB and qnrA genes by agar dilution method in presence of clavulanic acid; assay type: functional; method in brief: as §3
[22] = system: Klebsiella pneumoniae; test: Antimicrobial activity against aac(6')-Ib-cr-positive Klebsiella pneumoniae JN41T harboring qnrB gene by agar dilution method in presence of clavulanic acid; assay type: functional; method in brief: as §2
[23] = system: Citrobacter freundii; test: Antimicrobial activity against aac(6')-Ib-cr-positive Citrobacter freundii TJ15 harboring GyrA T83I, ParC S80I mutant, wild-type GyrB, qnrB genes by agar dilution method in presence of Tazobactam; assay type: functional; method in brief: as §1
[24] = system: Klebsiella pneumoniae; test: Antimicrobial activity against aac(6')-Ib-cr-positive Klebsiella pneumoniae GZ40 harboring GyrA S83I, ParC S80I mutant, wild-type GyrB and qnrB genes by agar dilution method in presence of Tazobactam; assay type: functional; method in brief: as §1
[25] = system: Citrobacter freundii; test: Antimicrobial activity against aac(6')-Ib-cr-positive Citrobacter freundii JN1T by agar dilution method in presence of Tazobactam; assay type: functional
Method in brief: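 MIC by CLSI agar dilution (M7-A7), with categories interpreted per CLSI M100-S17.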

[26] = system: Enterobacter cloacae; test: Antimicrobial activity against aac(6')-Ib-cr-negative Enterobacter cloacae SH39T harboring qnrA gene by agar dilution method in presence of Tazobactam; assay type: functional; method in brief: as §1
[27] = system: Klebsiella pneumoniae; test: Antimicrobial activity against aac(6')-Ib-cr-positive Klebsiella pneumoniae SY26 harboring GyrA S83I, ParC S80I mutant, wild-type GyrB and qnrB genes by agar dilution method in presence of Tazobactam; assay type: functional; method in brief: as §5
[28] = system: Escherichia coli; test: Antimicrobial activity against aac(6')-Ib-cr-positive Escherichia coli FJ3 harboring GyrA S83L, ParC S80R mutant, wild-type GyrB and qnrB genes by agar dilution method in presence of Tazobactam; assay type: functional; method in brief: as §5
[29] = system: Citrobacter freundii; test: Antimicrobial activity against aac(6')-Ib-cr-positive Citrobacter freundii JN1 harboring GyrA T83I, ParC S80I mutant, wild-type GyrB and qnrA genes by agar dilution method in presence of Tazobactam; assay type: functional; method in brief: as §3
[30] = system: Citrobacter freundii; test: Antimicrobial activity against aac(6')-Ib-cr-positive Citrobacter freundii TJ15T harboring wild-type GyrA, ParC, GyrB genes by agar dilution method in presence of Tazobactam; assay type: functional; method in brief: as §1
[31] = system: Klebsiella pneumoniae; test: Antimicrobial activity against aac(6')-Ib-cr-positive Klebsiella pneumoniae WH99T harboring qnrB gene by agar dilution method in presence of Tazobactam; assay type: functional; method in brief: as §4
[32] = system: Klebsiella pneumoniae; test: Antimicrobial activity against aac(6')-Ib-cr-positive Klebsiella pneumoniae JN41T harboring qnrB gene by agar dilution method in presence of Tazobactam; assay type: functional; method in brief: as §4

CO/N=C(\C(=O)N[C@@H]1C(=O)N2C(C(=O)O)=C(COC(C)=O)CS[C@H]12)c1csc(N)n1 [CEFOTAXIME]
MIC [1]: 8 µg/mL (≈ 17.6 µM)
MIC [2]: 0.5 µg/mL
MIC [3]: 8 µg/mL (≈ 17.6 µM)
MIC [4]: 0.032 µg/mL
MIC [5]: 0.064 µg/mL
MIC [6]: 0.032 µg/mL
MIC [7]: 32 µg/mL (≈ 70.3 µM)
MIC [8]: 0.032 µg/mL
MIC [9]: 64 µg/mL (≈ 141 µM)
MIC [10]: 8 µg/mL
MIC [11]: 0.032 µg/mL (≈ 0.0703 µM)
MIC [12]: 0.032 µg/mL
MIC [13]: 8 µg/mL (≈ 17.6 µM)
MIC [14]: 0.064 µg/mL (≈ 0.141 µM)
MIC [15]: 0.032 µg/mL
MIC [16]: 0.25 µg/mL
MIC [17]: 128 µg/mL (≈ 281 µM)
MIC [18]: 64 µg/mL
MIC [19]: 1 µg/mL
MIC [20]: 0.032 µg/mL (≈ 0.0703 µM)
MIC [21]: 32 µg/mL
MIC [22]: 0.032 µg/mL

CCN1CCN(C(=O)N[C@@H](C(=O)N[C@@H]2C(=O)N3[C@@H]2SC(C)(C)[C@@H]3C(=O)O)c2ccccc2)C(=O)C1=O [PIPERACILLIN]
MIC [23]: 4 µg/mL
MIC [24]: > 256 µg/mL
MIC [25]: 2 µg/mL
MIC [26]: 1 µg/mL
MIC [27]: 16 µg/mL
MIC [28]: 2 µg/mL
MIC [29]: 16 µg/mL
MIC [30]: 1 µg/mL
MIC [31]: 2 µg/mL
MIC [32]: 2 µg/mL

Source: ChEMBL document CHEMBL1275556, “High prevalence of plasmid-mediated quinolone resistance genes qnr and aac(6')-Ib-cr in clinical isolates of Enterobacteriaceae from nine teaching hospitals in China” (2008)
